Compound activity deposited in PubChem by The Scripps Research Institute Molecular Screening Center.
Most compounds without a hit are left out; they make up all but 2.3% or so of the library.
ADAM17 inh = inhibitors of human ADAM17 | inhibition, % at 6.95 µM | recombinant ADAM17, EDANS/DABCYL FRET peptide cleavage | P78536 | hit rate 0.83% among 370,000;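 active means inhibition above the mean of compounds lying between control limits plus 3 SD, set per campaign, cut at about 8.5% in these data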
Target sequence (P78536 215-824 limits assumed): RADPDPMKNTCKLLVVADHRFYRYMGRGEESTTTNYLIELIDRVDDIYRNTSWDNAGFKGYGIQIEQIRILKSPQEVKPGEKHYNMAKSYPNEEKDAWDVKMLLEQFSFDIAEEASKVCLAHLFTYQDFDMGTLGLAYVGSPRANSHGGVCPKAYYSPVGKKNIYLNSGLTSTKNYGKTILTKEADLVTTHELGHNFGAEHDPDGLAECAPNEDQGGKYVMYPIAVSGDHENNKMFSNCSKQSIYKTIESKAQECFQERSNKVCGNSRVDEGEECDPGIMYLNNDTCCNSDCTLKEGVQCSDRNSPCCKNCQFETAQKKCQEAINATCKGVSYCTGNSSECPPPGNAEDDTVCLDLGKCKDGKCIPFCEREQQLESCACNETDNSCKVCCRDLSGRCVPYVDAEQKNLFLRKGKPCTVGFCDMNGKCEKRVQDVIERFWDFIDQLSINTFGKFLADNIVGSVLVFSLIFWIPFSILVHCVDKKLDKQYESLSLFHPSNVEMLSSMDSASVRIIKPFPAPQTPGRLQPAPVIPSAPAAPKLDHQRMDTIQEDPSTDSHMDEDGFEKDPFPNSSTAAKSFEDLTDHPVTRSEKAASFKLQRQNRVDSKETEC
Tb MetRS inh = Trypanosoma brucei MetRS inhibition | purified T. brucei MetRS, ATP depletion, Kinase-Glo luminescence | inhibition, % at 11.9 µM | hit rate 0.4% among 360,000 | AID 624268;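 active means inhibition above a per-plate cutoff of the control wells' mean inhibition plus 3 SD, cut at about 5.5% in these data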
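technique = Kinase-Glo luminescence, ATP depletion format | system = purified MetRS (methionyl-tRNA synthetase) enzyme from Trypanosoma brucei | timing = 15 min preincubation, 2 h reaction, all 25 °C | evaluation = percent inhibition versus plate control medians | dosing = single dose, 11.9 µM final nominal, 0.9% final DMSO | also added = substrates ATP, L-methionine and bulk Escherichia coli tRNA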
PLCb3 inh = inhibitors of human phospholipase C beta3; Q01970; Purified PLC-beta3, fluorogenic substrate, fluorescence; inhibition, % at 12.2 µM; hit rate 0.18% among 370,000; AID 720704; in the data active means inhibition above about 11%
ADAM10 inh = inhibits human ADAM10; hit rate 0.62% among 370,000; inhibition, % at 7 µM; recombinant ADAM10, EDANS/DABCYL FRET peptide cleavage, 3 h; O14672;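 active means inhibition above a per-campaign cutoff equal to the mean of compounds falling between control-based bounds plus 3 SD, cut at about 20% in these data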
PLC-gamma1 inh = PLC-gamma1 (human) inhibition, primary screen; hit rate 0.84% among 370,000; AID 720700; inhibition, % at 12.2 µM; purified PLC-gamma1, fluorogenic substrate, fluorescence; P19174
PLCg1 ctr = counter-screen for PLC-beta3 inhibitors: inhibitors of human PLC-gamma1 | AID 743258 | purified PLC-gamma1, fluorogenic substrate, fluorescence | hit rate 3.1% among 3,300 | shares compounds with PLC-gamma1 inh | inhibition, % at 12.3 µM
PLCb3 confirm = human PLC-beta3 inhibition, confirmation | inhibition, % at 12.3 µM | purified PLC-beta3, fluorogenic substrate fluorescence | hit rate 1% among 3,300 | shares compounds with PLC-gamma1 inh; in the data active means inhibition above about 11%
Numbers stand for hits; – = inactive; · = no result shown. Unless noted, no stated cut-off is given here; in the data, active means inhibition above about 9.5%; inactive means the rest.

SMILES | ADAM17 inh | Tb MetRS inh | PLCb3 inh | ADAM10 inh | PLC-gamma1 inh | PLCg1 ctr | PLCb3 confirm
COc1ccc(C=NNc2nc3ccccc3s2)cc1 | – | – | – | – | – | · | ·
COC(=O)[C@H]1C[C@@]2(O)CN(S(=O)(=O)c3ccc(C)cc3)C[C@@]2(OC(=O)NCc2ccccc2)C[C@H]1C(=O)OC | – | – | – | – | – | · | ·
CCOC(=O)[C@H]1[C@H]2COc3ccccc3[C@@H]2N2C(=O)CNC(=O)[C@@]12C | – | – | 13 | – | – | – | –
CCc1ccc(NC(=O)CSc2nc3ccccc3c(=O)n2CCCN2CCC(C)CC2)cc1 | – | – | – | – | – | · | ·
CC(=O)c1cc(-c2ccc(F)cc2)n(CCC(=O)NC(C)(C)C)c1C | – | – | – | – | 21 | – | –
CC(NC(=O)c1cccc(S(=O)(=O)N2CCN(C)CC2)c1)c1ccc(Cl)cc1Cl (stereo unspecified) | – | – | – | – | – | · | ·
Cc1cc(C)cc(N2CCCn3c2nc2c3c(=O)[nH]c(=O)n2C)c1 | · | – | · | · | · | · | ·
CCn1nc(C)c(CN2CCN(Cc3ccsc3)C(CCO)C2)c1C (stereo unspecified) | – | – | – | – | 10 | – | –
N/C(Cc1ccc(Cl)c(Cl)c1)=N\OC(=O)c1cccs1 | – | – | 12 | – | – | – | –
C/C(=N\N=C1\NC(=O)CC(C(=O)O)S1)c1cccs1 (stereo unspecified) | – | – | – | – | – | · | ·
COc1cc(NC(=O)NC2CCCCN(Cc3cccc(Cl)c3)C2=O)cc(OC)c1 (stereo unspecified) | – | · | – | – | – | · | ·
Cc1ccccc1NC(=O)CN1C(=O)CCSc2ccccc21 | – | · | – | – | – | · | ·
CCN1CCN(C(=O)C(Cc2ccccc2)NC(=O)c2ccc(Cl)c(S(=O)(=O)N(C)C)c2)CC1 (stereo unspecified) | – | – | – | – | – | · | ·
CN1CC=C(c2ccccc2)N(c2ccc(Br)cc2)C1=O | – | · | – | – | – | · | ·
COc1ccc(NC(=S)N(CCCN2CCCC2)Cc2cccs2)cc1 | – | – | – | – | – | · | ·
CCCCN1C(=O)C(CC(=O)NCc2ccco2)CC(C(=O)N(CC)CC)=C1C (stereo unspecified) | – | – | – | – | – | · | ·
COc1ccc(CNCC(O)(c2ccccc2)c2ccccc2)cc1 | – | – | – | – | 19 | – | –
CC(C)NC(=O)C1(C)CCCN1Cc1ccccc1C#N (stereo unspecified) | – | – | – | – | 11 | – | –
C(=N\N(Cc1ccccc1)c1ccccc1)/c1cccnc1 | – | – | – | – | – | · | ·
CNC(=O)NC1CCCc2ccccc21 (stereo unspecified) | – | – | – | – | 11 | – | –
COc1ccc(Br)cc1S(=O)(=O)N1CC(C)OC(C)C1 (stereo unspecified) | – | – | 11 | – | – | – | –
COCCCN1CC(=O)N2C(c3cccc(C)c3)c3[nH]c4ccccc4c3C[C@H]2C1=O (stereo partly specified) | – | – | – | – | – | · | ·
O=C(CCNc1n[nH]c(=O)[nH]c1=O)N1CCOCC1 | – | – | – | – | 14 | – | –
CCN1CCN(CCc2nc3cc([N+](=O)[O-])ccc3n2C)CC1 | – | – | – | – | 12 | – | –
COc1ccc(OC)c(C2=C[N+](=O)C(C)(C)C(C)(C)N2[O-])c1 | – | – | – | – | – | · | ·
CCc1ccc(C(=O)NNc2cc(Cl)ccc2Cl)cc1 | – | – | – | – | 10.0 | – | –
CSC[C@H]1CN(c2ccccc2)C(=O)[C@@H]1CC(=O)Nc1ccccc1 | – | – | – | – | 9.5 | – | –
c1coc(CN2CN=C(Nc3nc4ccccc4s3)NC2)c1 | – | – | – | – | 9.7 | – | –
CC(=O)Nc1ccc(-c2ccnc3c2CC(C)(C(=O)NCc2ccc(N(C)C)cc2)O3)cc1 (stereo unspecified) | – | – | – | – | – | · | ·
COc1ccc(OCC(=O)Nc2cccc(NC(=O)c3ccco3)c2)cc1 | – | – | – | – | – | · | ·
